Data taken from ChEMBL document CHEMBL3877264, “Quinolidene-rhodanine conjugates: Facile synthesis and biological evaluation” (Eur J Med Chem, 2017).
Values after ≈ are worked out from the molar mass of the structure shown.

Experiments:
Assay type in all cases: functional
Bacillus subtilis [1] = assay: Antibacterial activity against Bacillus subtilis NCIM 2079 measured after 12 hrs; conditions: NCIM 2079, 12 h
Outline: (§1)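 Bacteria grown in LB at 37 °C and 180 rpm to OD 1. Compounds added to wells, then 0.1% inoculum of 1 OD culture (620 nm). Growth read as OD at 620 nm after 8 h for gram-negative and after 12 h for gram-positive strains.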

Aspergillus niger = assay: Antifungal activity against Aspergillus niger NCIM 1196 by standard agar method
Outline: (§2)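 MICs determined by standard agar method; DMSO as solvent control.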

[2] = tested on: Mycobacterium tuberculosis; assay: Growth inhibition of Mycobacterium bovis BCG ATCC 35743 at active stage measured after 8 days by nitrate reductase dye based two fold dilution method; conditions: BCG str. ATCC 35743, 192 h
Outline: (§3)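 M. bovis BCG was grown in Dubos medium and assayed in Mycobacterium pheli minimal medium (pH 6.6), with compounds from DMSO stocks. Incubation lasted 8 days for active and 12 days for dormant cultures. Viability was read by nitrate reductase at 540 nm against cell-free blanks, with vehicle set as 100% growth. Primary screen was at 30, 10 and 3 µg/ml, in triplicate, mean ± SD. MIC was taken from dose-response curves.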

Staphylococcus aureus [3] = assay: Antibacterial activity against of Staphylococcus aureus NCIM 2010 measured after 12 hrs; conditions: NCIM 2010, 12 h; outline: as §1
Bacillus subtilis [4] = assay: Growth inhibition of Bacillus subtilis NCIM 2079 at 10 ug/ml measured after 12 hrs relative to control; conditions: NCIM 2079, 12 h, read-out: GI; outline: as §1
[5] = tested on: Mycobacterium tuberculosis; assay: Growth inhibition of Mycobacterium tuberculosis H37Ra ATCC 25177 at dormant stage measured after 12 days by XTT dye based two fold dilution method; conditions: H37Ra ATCC 25177, 288 h
Outline: (§4)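 MTB H37Ra was grown in Dubos medium, then exposed in Mycobacterium pheli minimal medium (pH 6.6) to compounds dissolved in DMSO. The assay ended on day 8 (active) or day 12 (dormant). Viable cells were measured by XTT reduction menadione assay at 470 nm, blank-corrected, relative to vehicle control. Triplicates were expressed as mean ± SD. MIC came from dose-response curves.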

[6] = tested on: Mycobacterium tuberculosis; assay: Growth inhibition of Mycobacterium bovis BCG ATCC 35743 at dormant stage measured after 12 days by nitrate reductase dye based two fold dilution method; conditions: BCG str. ATCC 35743, 288 h; outline: as §3
Staphylococcus aureus [7] = assay: Growth inhibition of Staphylococcus aureus NCIM 2010 at 10 ug/ml measured after 12 hrs relative to control; conditions: NCIM 2010, 12 h, read-out: GI; outline: as §1
[8] = Antifungal activity against Fusarium oxysporum NCIM 1332 by standard agar method; outline: as §2
Pseudomonas fluorescens [9] = assay: Growth inhibition of Pseudomonas fluorescens NCIM 2036 at 10 ug/ml measured after 8 hrs relative to control; conditions: NCIM 2036, 8 h, read-out: GI; outline: as §1
[10] = tested on: Mycobacterium tuberculosis; assay: Growth inhibition of Mycobacterium tuberculosis H37Ra ATCC 25177 at active stage measured after 8 days by XTT dye based two fold dilution method; conditions: H37Ra ATCC 25177, 192 h; outline: as §4
Aspergillus flavus = assay: Antifungal activity against Aspergillus flavus NCIM 539 by standard agar method; outline: as §2
Pseudomonas fluorescens [11] = assay: Growth inhibition of Pseudomonas fluorescens NCIM 2036 at 30 ug/ml measured after 8 hrs relative to control; conditions: NCIM 2036, 8 h, read-out: GI; outline: as §1
Staphylococcus aureus [12] = assay: Growth inhibition of Staphylococcus aureus NCIM 2010 at 3 ug/ml measured after 12 hrs relative to control; conditions: NCIM 2010, 12 h, read-out: GI; outline: as §1
Staphylococcus aureus [13] = assay: Growth inhibition of Staphylococcus aureus NCIM 2010 at 30 ug/ml measured after 12 hrs relative to control; conditions: NCIM 2010, 12 h, read-out: GI; outline: as §1
Bacillus subtilis [14] = assay: Growth inhibition of Bacillus subtilis NCIM 2079 at 30 ug/ml measured after 12 hrs relative to control; conditions: NCIM 2079, 12 h, read-out: GI; outline: as §1
Bacillus subtilis [15] = assay: Growth inhibition of Bacillus subtilis NCIM 2079 at 3 ug/ml measured after 12 hrs relative to control; conditions: NCIM 2079, 12 h, read-out: GI; outline: as §1
Escherichia coli [16] = assay: Growth inhibition of Escherichia coli NCIM 2688 at 3 ug/ml measured after 8 hrs relative to control; conditions: NCIM 2688, 8 h, read-out: GI; outline: as §1
Escherichia coli [17] = assay: Antibacterial activity against Escherichia coli NCIM 2688 measured after 8 hrs; conditions: NCIM 2688, 8 h; outline: as §1
Pseudomonas fluorescens [18] = assay: Growth inhibition of Pseudomonas fluorescens NCIM 2036 at 3 ug/ml measured after 8 hrs relative to control; conditions: NCIM 2036, 8 h, read-out: GI; outline: as §1
Escherichia coli [19] = assay: Growth inhibition of Escherichia coli NCIM 2688 at 10 ug/ml measured after 8 hrs relative to control; conditions: NCIM 2688, 8 h, read-out: GI; outline: as §1
Candida albicans = assay: Antifungal activity against Candida albicans NCIM 3471 by standard agar method; outline: as §2
[20] = tested on: Mycobacterium tuberculosis; assay: Growth inhibition of Mycobacterium bovis BCG ATCC 35743 at dormant stage at 30 ug/ml measured after 12 days by nitrate reductase dye based two fold dilution method relative to control; conditions: BCG str. ATCC 35743, 288 h, read-out: GI; outline: as §3
Pseudomonas fluorescens [21] = assay: Antibacterial activity against Pseudomonas fluorescens NCIM 2036 measured after 8 hrs; conditions: NCIM 2036, 8 h; outline: as §1
[22] = Antifungal activity against Cryptococcus neoformans NCIM 576 by standard agar method; outline: as §2
[23] = tested on: Mycobacterium tuberculosis; assay: Growth inhibition of Mycobacterium bovis BCG ATCC 35743 at dormant stage at 10 ug/ml measured after 12 days by nitrate reductase dye based two fold dilution method relative to control; conditions: BCG str. ATCC 35743, 288 h, read-out: GI; outline: as §3
[24] = tested on: Mycobacterium tuberculosis; assay: Growth inhibition of Mycobacterium bovis BCG ATCC 35743 at dormant stage at 3 ug/ml measured after 12 days by nitrate reductase dye based two fold dilution method relative to control; conditions: BCG str. ATCC 35743, 288 h, read-out: GI; outline: as §3
Escherichia coli [25] = assay: Growth inhibition of Escherichia coli NCIM 2688 at 30 ug/ml measured after 8 hrs relative to control; conditions: NCIM 2688, 8 h, read-out: GI; outline: as §1

Row | SMILES | MIC (Bacillus subtilis [1]) | MIC (Aspergillus niger) | IC50 [2] | IC90 [2] | MIC (Staphylococcus aureus [3]) | inhibition of growth at 10 µg/mL (Bacillus subtilis [4]) | IC50 [5] | IC90 [5] | IC50 [6] | IC90 [6] | inhibition of growth at 10 µg/mL (Staphylococcus aureus [7]) | MIC [8] | inhibition of growth at 10 µg/mL (Pseudomonas fluorescens [9]) | IC50 [10] | IC90 [10] | MIC (Aspergillus flavus) | inhibition of growth at 30 µg/mL (Pseudomonas fluorescens [11]) | inhibition of growth at 3 µg/mL (Staphylococcus aureus [12]) | inhibition of growth at 30 µg/mL (Staphylococcus aureus [13]) | inhibition of growth at 30 µg/mL (Bacillus subtilis [14]) | also measured
1 | O=C(O)CN1C(=O)/C(=C/c2cc3cc(Cl)ccc3nc2Cl)SC1=S | > 30 µg/mL | 100 µg/mL (≈ 250 µM) | > 30 µg/mL | > 30 µg/mL | > 30 µg/mL | -12.6% | > 30 µg/mL | > 30 µg/mL | > 30 µg/mL | > 30 µg/mL | 3.88% | 150 µg/mL (≈ 376 µM) | -1.23% | > 30 µg/mL | > 30 µg/mL | 150 µg/mL (≈ 376 µM) | -2.12% | -1.15% | -32.2% | 1.23% | inhibition of growth at 3 µg/mL (Bacillus subtilis [15]): -4.86%; inhibition of growth at 3 µg/mL (Escherichia coli [16]): -12.7%; MIC (Escherichia coli [17]): > 30 µg/mL; inhibition of growth at 3 µg/mL (Pseudomonas fluorescens [18]): -72.5%; inhibition of growth at 10 µg/mL (Escherichia coli [19]): -12.4%; MIC (Candida albicans): 125 µg/mL (≈ 313 µM); inhibition of growth at 30 µg/mL [20]: 9.92%; MIC (Pseudomonas fluorescens [21]): > 30 µg/mL; MIC [22]: 125 µg/mL (≈ 313 µM); inhibition of growth at 10 µg/mL [23]: 2.07%; inhibition of growth at 3 µg/mL [24]: -9.46%; inhibition of growth at 30 µg/mL (Escherichia coli [25]): -14%
2 | Cc1ccc2nc(Cl)c(/C=C3\SC(=S)N(CCC(=O)O)C3=O)cc2c1 | > 30 µg/mL | 100 µg/mL (≈ 255 µM) | > 30 µg/mL | > 30 µg/mL | > 30 µg/mL | -25.6% | > 30 µg/mL | > 30 µg/mL | > 30 µg/mL | > 30 µg/mL | -13.6% | 100 µg/mL (≈ 255 µM) | 1.64% | > 30 µg/mL | > 30 µg/mL | 150 µg/mL (≈ 382 µM) | -6.24% | -9.82% | -19.6% | -31.1% | inhibition of growth at 3 µg/mL (Bacillus subtilis [15]): -20.6%; inhibition of growth at 3 µg/mL (Escherichia coli [16]): -37.5%; MIC (Escherichia coli [17]): > 30 µg/mL; inhibition of growth at 3 µg/mL (Pseudomonas fluorescens [18]): 5.35%; inhibition of growth at 10 µg/mL (Escherichia coli [19]): -47.6%; MIC (Candida albicans): 50 µg/mL (≈ 127 µM); inhibition of growth at 30 µg/mL [20]: -14.8%; MIC (Pseudomonas fluorescens [21]): > 30 µg/mL; MIC [22]: 175 µg/mL (≈ 445 µM); inhibition of growth at 10 µg/mL [23]: -7.25%; inhibition of growth at 3 µg/mL [24]: -7.58%; inhibition of growth at 30 µg/mL (Escherichia coli [25]): -49%
